Measured values reported in paper PMC7332640 (Acta Pharmaceutica Sinica. B, 2019).

Key:
[1] = In vitro phosphorylation of compounds in rat whole blood; format: in vitro ADME; settings: for Vmax (phosphorylation): 37 °C, 60 min, 1–100 μmol/L; for Km: read-out: Km (phosphorylation), 37 °C, 60 min, 1–100 μmol/L
How it was run: (§1)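 Test compound was spiked directly into fresh whole blood at eight levels from 1 to 100 and incubated at 37 °C for 60 min. Reactions were quenched with ice-cold acetonitrile, vortexed and centrifuged. The supernatant was analysed by LC-MS/MS for phosphate formation. Km and Vmax were obtained by nonlinear fitting to the Michaelis–Menten equation.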

[2] = format: in vivo; settings: Sprague–Dawley rats, oral 3 mg/kg
How it was run: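 Male Sprague–Dawley rats, three per group, were fasted 12 h, dosed orally at 3 mg/kg in 0.5% hydroxypropyl methylcellulose, and fed 4 h postdose. Heparinized orbital blood was taken from 0.08 to 48 h, including 6 h, and protein-precipitated with acetonitrile. Parent and phosphorylated drug were quantified by positive-ESI MRM LC-MS/MS on a C18 column with a formic acid water/methanol gradient.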

[3] = In vitro phosphorylation of compounds in human whole blood; format: in vitro ADME; settings: for Vmax (phosphorylation): 37 °C, 60 min, 1–100 μmol/L; for Km: read-out: Km (phosphorylation), 37 °C, 60 min, 1–100 μmol/L
How it was run: as §1

| Structure (SMILES) | CLint (phosphorylation) [1] [µL/min] | phosphorylation level at 6 h after dosing [2] [%] | CLint (phosphorylation) [3] [µL/min] | Vmax (phosphorylation) [1] [pmol/min] | Km [1] [µM] | Vmax (phosphorylation) [3] [pmol/min] | Km [3] [µM] |
| --- | --- | --- | --- | --- | --- | --- | --- |
| CCc1nc(-c2ccc(-c3ccc(CC[C@@H](N)CO)cc3)cc2)co1.Cl [Compound 24, (R)-2-Amino-4-(4′-(2-ethyloxazol-4-yl)-[1,1′-biphenyl]-4-yl)butan-1-ol hydrochloride] | 0.015 | 89 | 0.006 | 1.9 ± 0.3 | 128 ± 23.4 | 0.24 ± 0.05 | 40.2 ± 7.3 |
| CCc1nc(-c2ccc(-c3ccc(CC[C@@](C)(N)CO)cc3)cc2)co1.Cl [Compound 23, (R)-2-Amino-4-(4′-(2-ethyloxazol-4-yl)-[1,1′-biphenyl]-4-yl)-2-methylbutan-1-ol hydrochloride] | 0.505 | 94 | 0.012 | 65.2 ± 8.2 | 129 ± 15.6 | 0.87 ± 0.09 | 65.5 ± 8.3 |
| CCCCCCCCc1ccc(CC[C@@H](N)CO)cc1.Cl [Compound 22, (R)-2-Amino-4-(4-octylphenyl)butan-1-ol hydrochloride] | 3.121 | 69 | 0.021 | 28.4 ± 4.5 | 9.1 ± 1.8 | 1.24 ± 0.31 | 58.2 ± 10.6 |

Further lines, with some results ahead:

| CLint (phosphorylation) [1] [µL/min] | phosphorylation level at 6 h after dosing [2] [%] | CLint (phosphorylation) [3] [µL/min] | Structure (SMILES) | Vmax (phosphorylation) [1] [pmol/min] | Km [1] [µM] | Vmax (phosphorylation) [3] [pmol/min] | Km [3] [µM] |
| --- | --- | --- | --- | --- | --- | --- | --- |
| 0.930 | 80 | 0.013 | CCCCCCCCc1ccc(CCC(N)(CO)CO)cc1 [FTY720, fingolimod, reference compound] | 63.4 ± 10.2 | 68.2 ± 11.2 | 0.33 ± 0.05 | 25.7 ± 4.2 |
| 1.545 | 95 | 0.295 | CCCCCCCCc1ccc(CC[C@@](C)(N)CO)cc1.Cl [Compound 21, (R)-2-Amino-2-methyl-4-(4-octylphenyl)butan-1-ol hydrochloride] | 221 ± 36.8 | 143 ± 25.4 | 3.36 ± 0.62 | 11.4 ± 1.9 |
